# Legend:
# S. aureus ATCC 27660 = assay: MIC by microdilution; format: cell-based; conditions: Staphylococcus aureus, ATCC27660
# Outline: (§1)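 S. aureus was tested by CLSI broth microdilution in cation-adjusted Mueller Hinton II broth, final inoculum 5 × 10⁵ CFU/mL, 35 °C, read after 16–20 or 20–24 h; oxacillin was tested with 2% NaCl. MIC was the lowest concentration without visible growth, in triplicate. For ATCC 29213, inocula of 5 × 10⁶ and 5 × 10⁷ CFU/mL were also tested.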
# E. faecalis 99 (Van R) = assay: MIC by microdilution; format: cell-based; conditions: Enterococcus faecalis
# Outline: (§2)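 CLSI broth microdilution in cation-adjusted Mueller Hinton II broth, final inoculum 5 × 10⁵ CFU/mL. Plates incubated at 35 °C and read after 16–20 or 20–24 h depending on species. MIC taken as the lowest concentration with no visible growth. All determinations in triplicate.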
# E. faecalis 201 (Van S) = assay: MIC by microdilution; format: cell-based; conditions: Enterococcus faecalis
# Outline: as §2
# [1] = system: S. hemolyticus ATCC 29970; assay: MIC by microdilution; format: cell-based; conditions: Streptococcus pyogenes, ATCC29970
# S. aureus VRS2 = assay: MIC by microdilution; format: cell-based; conditions: Staphylococcus aureus, MRSA
# Outline: as §1
# S. aureus NRS100 (COL) = assay: MIC by microdilution; format: cell-based; conditions: Staphylococcus aureus
# Outline: as §1
# [2] = system: E. faecium 119–39A (Van S); assay: MIC by microdilution; format: cell-based; conditions: Enterococcus faecium
# Outline: as §2
# S. pyogenes ATCC 49399 = assay: MIC by microdilution; format: cell-based; conditions: Streptococcus pyogenes, ATCC49399
# Outline: (§3)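 Streptococcal MICs came from CLSI broth microdilution in cation-adjusted Mueller Hinton II broth with 5% lysed horse blood. Final inoculum 5 × 10⁵ CFU/mL, incubation at 35 °C, read after 16–20 or 20–24 h depending on species. MIC was the lowest concentration without visible growth, determined in triplicate.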
# E. faecium NCTC 7171 = assay: MIC by microdilution; format: cell-based; conditions: Enterococcus faecium, NCTC7171
# Outline: as §2
# S. epidermis ATCC 35547 = assay: MIC by microdilution; format: cell-based
# Outline: as §2
# E. faecalis ATCC 29212 = assay: MIC by microdilution; format: cell-based; conditions: Enterococcus faecalis, ATCC29212
# Outline: as §2
# S. aureus VRS1 = assay: MIC by microdilution; format: cell-based; conditions: Staphylococcus aureus, MRSA
# Outline: as §1
# S. aureus NRS120 = assay: MIC by microdilution; format: cell-based; conditions: Staphylococcus aureus
# Outline: as §1
# E. faecium 106 (Van R) = assay: MIC by microdilution; format: cell-based; conditions: Enterococcus faecium
# Outline: as §2
# S. aureus NRS119 = assay: MIC by microdilution; format: cell-based; conditions: Staphylococcus aureus
# Outline: as §1
# S. oralis ATCC 9811 = assay: MIC by microdilution; format: cell-based; conditions: Streptococcus oralis, ATCC9811
# Outline: as §3
# E. faecium = assay: Initial antibacterial screen of in silico hits; format: cell-based, Enterococcus faecium; conditions: initial screening of in silico hits
# S. aureus = assay: Initial antibacterial screen of in silico hits; format: cell-based, Staphylococcus aureus; conditions: initial screening of in silico hits
# red blood cells = assay: Hemolysis assay; format: cell-based, horse; conditions: horse RBCs, 37 °C, 1 h; 3% values at 64 μg/mL (32-fold above the MIC)
# S. aureus ATCC 29213 = assay: MIC by microdilution; format: cell-based; conditions: Staphylococcus aureus, ATCC29213
# Outline: as §1
# Pharmacokinetics in mice = format: in vivo; conditions: for AUC(0-inf) / Vd / clearance / Cmax / Tmax: ICR, mouse, plasma, 50 mg/kg; for higher systemic exposure relative to comparator compound / volume of distribution (in words): mice; for higher systemic exposure relative to comparator compound: 50 mg/kg iv, compound 3 vs compound 2, compound 4 vs compound 3; for volume of distribution (in words): single 50 mg/kg iv
# Outline: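 Female ICR mice received a single 50 mg/kg dose, either iv in 10% DMSO/25% Tween-80/65% water or po by gavage (n = 3 per time point). Terminal blood was taken at 2 min–24 h after iv and 0.5–48 h after po, then centrifuged for plasma. Plasma was precipitated with acetonitrile containing internal standard and analysed by C18 UPLC-ESI(+)-MRM against calibration curves in blank mouse plasma.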
# [3] = system: RNA synthesis (transcription) of S. aureus; assay: Macromolecular synthesis assay, [5-3H]-uridine incorporation; format: cell-based, Staphylococcus aureus; conditions: S. aureus ATCC 29213, logarithmic phase; 0.25 and 0.5 μg/mL
# Outline: (§4)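 Mid-exponential S. aureus ATCC 29213 in brain heart infusion was labelled with 1 μCi/mL ³H-precursor for 10 min at 37 °C before test compound addition (0.25, 0.5 μg/mL). Controls: ciprofloxacin (thymidine), rifampicin (uridine), tetracycline (leucine), fosfomycin (alanine). Samples every 20 min up to 2 h, precipitated in 20% cold TCA, filtered, scintillation-counted. Triplicates, repeated at least twice; % inhibition versus control.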
# [4] = system: peptidoglycan synthesis of S. aureus; assay: Macromolecular synthesis assay, D-[2,3-3H]-alanine incorporation; format: cell-based, Staphylococcus aureus; conditions: S. aureus ATCC 29213, logarithmic phase; 0.25 and 0.5 μg/mL
# Outline: as §4
# [5] = system: S. aureus ATCC 27660 (MRSA); assay: Mouse peritonitis infection model; format: in vivo, Staphylococcus aureus; conditions: mice, antibiotic 3 vs 4
# Outline: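 Female ICR mice (6–8 weeks, 17–20 g) were infected intraperitoneally with 0.5 mL MRSA ATCC 27660 at 5 × 10⁷ CFU/mL in 5% mucin. The inoculum was grown in brain heart infusion and adjusted to OD540 0.5. A single oral gavage dose was given 1 h post-infection (n = 6/group), with linezolid 10 mg/kg as positive control. Survival was monitored over 2 days.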
# Hemolysis assay = format: cell-based, horse; conditions: horse, washed red blood cells from horse whole blood
# [6] = system: protein synthesis (translation) of S. aureus; assay: Macromolecular synthesis assay, L-[4,5-3H]-leucine incorporation; format: cell-based, Staphylococcus aureus; conditions: S. aureus ATCC 29213, logarithmic phase; 0.25 and 0.5 μg/mL
# Outline: as §4
# [7] = system: E. coli S30 extract coupled transcription and translation system; assay: In vitro transcription/translation assay; format: biochemical; conditions: concentrations of up to 160 μg/mL (80-fold above the MIC)
# Outline: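 The coupled system used the E. coli S30 extract (circular DNA) with a pUC19 lacZ template. Test compound was added at 0.5, 5, 50 and 160 μg/mL alongside a negative control. Reactions ran 2 h at 37 °C and were stopped on ice for 5 min. β-Galactosidase was quantified by o-nitrophenyl-β-D-galactoside hydrolysis, read at 420 nm against a standard curve.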
# [8] = system: DNA synthesis (replication) of S. aureus; assay: Macromolecular synthesis assay, [methyl-3H]-thymidine incorporation; format: cell-based, Staphylococcus aureus; conditions: S. aureus ATCC 29213, logarithmic phase; 0.25 and 0.5 μg/mL
# Outline: as §4
# [9] = system: T7 polymerase transcription of the dacB gene encoding E. coli PBP4; assay: In vitro transcription assay; format: biochemical; conditions: 0.5, 5, 50 and 160 μg/mL, 2 h at 37 °C
# Outline: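 Template was pET24a carrying E. coli K12 dacB without the 90-bp signal-peptide region, linearized with XhoI, 2 μL at 0.5 μg/μL per reaction. Run with a T7 transcription kit, test compound or negative control, then iced. DNaseI (37 °C, 15 min) and EDTA with 65 °C for 10 min followed. Transcripts diluted 30-fold and run on a 1% denaturing formaldehyde gel in MOPS pH 7.0.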
# [10] = biological target: purified recombinant PBP2a (Staphylococcus aureus, UniProt P07944); assay: Continuous spectrophotometric PBP2a inhibition assay with nitrocefin; format: biochemical, MRSA
# Sequence of purified recombinant PBP2a (P07944 whole entry): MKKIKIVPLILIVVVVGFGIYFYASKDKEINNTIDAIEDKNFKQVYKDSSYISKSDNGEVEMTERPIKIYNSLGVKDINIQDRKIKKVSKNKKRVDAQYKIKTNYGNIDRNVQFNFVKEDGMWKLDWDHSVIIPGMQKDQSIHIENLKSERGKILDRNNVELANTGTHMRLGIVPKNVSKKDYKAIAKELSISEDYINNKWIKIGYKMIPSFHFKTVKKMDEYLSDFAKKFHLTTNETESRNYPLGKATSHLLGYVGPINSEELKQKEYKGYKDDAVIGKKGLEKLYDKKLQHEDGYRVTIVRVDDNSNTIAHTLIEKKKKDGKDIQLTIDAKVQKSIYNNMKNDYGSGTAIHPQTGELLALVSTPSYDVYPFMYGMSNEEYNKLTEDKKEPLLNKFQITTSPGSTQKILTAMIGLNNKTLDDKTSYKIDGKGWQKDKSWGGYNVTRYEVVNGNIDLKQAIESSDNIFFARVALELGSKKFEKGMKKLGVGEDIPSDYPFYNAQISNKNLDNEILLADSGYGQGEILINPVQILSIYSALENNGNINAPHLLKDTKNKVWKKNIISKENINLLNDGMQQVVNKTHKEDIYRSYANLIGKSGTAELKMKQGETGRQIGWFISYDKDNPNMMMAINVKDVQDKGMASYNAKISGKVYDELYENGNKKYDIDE
SMILES,MIC (S. aureus ATCC 27660),MIC (E. faecalis 99 (Van R)),MIC (E. faecalis 201 (Van S)),MIC [1],MIC (S. aureus VRS2),MIC (S. aureus NRS100 (COL)),MIC [2],MIC (S. pyogenes ATCC 49399),MIC (E. faecium NCTC 7171),MIC (S. epidermis ATCC 35547),MIC (E. faecalis ATCC 29212),MIC (S. aureus VRS1),MIC (S. aureus NRS120),MIC (E. faecium 106 (Van R)),MIC (S. aureus NRS119),MIC (S. oralis ATCC 9811),MIC (S. aureus ATCC 29213),AUC(0-inf) (Pharmacokinetics in mice; iv),Vd (Pharmacokinetics in mice; iv),volume of distribution (in words) (Pharmacokinetics in mice),other results
"CN[C@H](CC(C)C)C(=O)N[C@H]1C(=O)N[C@@H](CC(N)=O)C(=O)N[C@H]2C(=O)N[C@H]3C(=O)N[C@H](C(=O)N[C@H](C(=O)O)c4cc(O)cc(O)c4-c4cc3ccc4O)[C@H](O)c3ccc(c(Cl)c3)Oc3cc2cc(c3O[C@@H]2O[C@H](CO)[C@@H](O)[C@H](O)[C@H]2O[C@H]2C[C@](C)(N)[C@H](O)[C@H](C)O2)Oc2ccc(cc2Cl)[C@H]1O [vancomycin, reference compound]",1 µg/mL,128 µg/mL,1 µg/mL,2 µg/mL,64 µg/mL,2 µg/mL,0.5 µg/mL,0.6 µg/mL,0.5 µg/mL,16 µg/mL,2 µg/mL,512 µg/mL,2 µg/mL,256 µg/mL,2 µg/mL,0.5 µg/mL,,,,,
"Fc1ccc(-c2nc(-c3ccc(Oc4ccc(C(F)(F)F)cc4)cc3)no2)cc1 [Compound 1, 5-(4-Fluorophenyl)-3-(4-(4-(trifluoromethyl)phenoxy)phenyl)-1,2,4-oxadiazole]",,,,,,,,,,,,,,,,,,,,,MIC (in words) (E. faecium): poor but reproducible MIC; MIC (in words) (S. aureus): poor but reproducible MIC
"Nc1ccc(-c2nc(-c3ccc(Oc4ccc(C(F)(F)F)cc4)cc3)no2)cc1 [Compound 4, 4-(3-(4-(4-(Trifluoromethyl)phenoxy)phenyl)-1,2,4-oxadiazol-5-yl)aniline]",2 µg/mL,2 µg/mL,> 32 µg/mL,4 µg/mL,2 µg/mL,2 µg/mL,1 µg/mL,32 µg/mL,2 µg/mL,2 µg/mL,2 µg/mL,2 µg/mL,2 µg/mL,2 µg/mL,2 µg/mL,32 µg/mL,2 µg/mL,153000 ng·h/mL,0.72 L/kg,large volume of distribution,"hemolysis of red blood cells (red blood cells): not hemolytic at all; clearance (Pharmacokinetics in mice; iv): 5.4 mL/min/kg; AUC(0-inf) (Pharmacokinetics in mice; female, po): 154000 ng·h/mL; Cmax (Pharmacokinetics in mice; female, po): 10000 ng/mL; Tmax (Pharmacokinetics in mice; female, po): 2 h; higher systemic exposure relative to comparator compound (Pharmacokinetics in mice): 3.5 fold"
"Oc1ccc(-c2nc(-c3ccc(Oc4ccc(C(F)(F)F)cc4)cc3)no2)cc1 [Compound 3, 4-(3-(4-(4-(Trifluoromethyl)phenoxy)phenyl)-1,2,4-oxadiazol-5-yl)phenol]",2 µg/mL,,2 µg/mL,2 µg/mL,2 µg/mL,2 µg/mL,1 µg/mL,> 32 µg/mL,2 µg/mL,2 µg/mL,2 µg/mL,2 µg/mL,2 µg/mL,2 µg/mL,2 µg/mL,32 µg/mL,2 µg/mL,44200 ng·h/mL,0.37 L/kg,moderate volume of distribution,"inhibition of transcription [3]: did not inhibit; inhibition of peptidoglycan synthesis [4]: inhibited peptidoglycan synthesis; efficacy following po dosing (comparison) [5]: superior efficacy; hemolysis at 1 h, 64 μg/mL (Hemolysis assay): 3%; inhibition of translation [6]: did not inhibit; effect on β-galactosidase formation [7]: no effect; AUC(0-inf) (Pharmacokinetics in mice; female, po): 43700 ng·h/mL; Cmax (Pharmacokinetics in mice; female, po): 2500 ng/mL; Tmax (Pharmacokinetics in mice; female, po): 2 h; higher systemic exposure relative to comparator compound (Pharmacokinetics in mice): 2 fold; inhibition of replication (DNA synthesis) [8]: did not inhibit; effect on dacB mRNA band intensities [9]: no effect; IC50 [10]: 20.1 µM"
"Oc1ccc(-c2nc(-c3ccc(Oc4ccccc4)cc3)no2)cc1 [Compound 2, 4-(3-(4-Phenoxyphenyl)-1,2,4-oxadiazol-5-yl)phenol]",2 µg/mL,,2 µg/mL,2 µg/mL,2 µg/mL,2 µg/mL,1 µg/mL,32 µg/mL,1 µg/mL,2 µg/mL,2 µg/mL,2 µg/mL,2 µg/mL,2 µg/mL,2 µg/mL,32 µg/mL,2 µg/mL,23000 ng·h/mL,0.86 L/kg,large volume of distribution,"hemolysis at 1 h, 64 μg/mL (Hemolysis assay): 3%; clearance (Pharmacokinetics in mice; iv): 36.2 mL/min/kg; IC50 [10]: 12.1 µM"
"CC(=O)NC[C@H]1CN(c2ccc(N3CCOCC3)c(F)c2)C(=O)O1 [linezolid, reference compound]",2 µg/mL,1 µg/mL,2 µg/mL,2 µg/mL,2 µg/mL,2 µg/mL,2 µg/mL,1 µg/mL,2 µg/mL,1 µg/mL,2 µg/mL,2 µg/mL,32 µg/mL,1 µg/mL,32 µg/mL,1 µg/mL,4 µg/mL,,,,

# — paper PMC3985699 (Journal of the American Chemical Society, 2014)
